Compound activity from PubChem BioAssay.
Compounds with a hit are over-represented: about 1.8% of the library has one in this group of screens.
DNMT1 inh = blocks human DNA methyltransferase DNMT1. actives 0.83% (n = 360,000). AID 588458. DNMT1 molecular beacon, Hinp1I cleavage, fluorescence. inhibition (reported as % activation of signal), % at 10 µM; in the data active = inhibition above about 50%
STEP inh = blocks human striatal-enriched tyrosine phosphatase; actives 0.25% (n = 360,000); inhibition, % at 20 µM; AID 588621; recombinant STEP, OMFP fluorogenic substrate, fluorescence;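 active = inhibition at 20 µM, scaled per plate between control wells, above about 37%, limit read from the data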
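Also added – OMFP at 25 µM · Test system – STEP tyrosine phosphatase · Technique – FITC-channel fluorescence of OMFP product · Schedule – 20 min at room temperature, dark · Evaluation – control-normalized % inhibition with plate pattern correction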
HKDC1 inh = HKDC1 (human) hexokinase inhibition; Q2TB90; recombinant HKDC1, G6PDH/diaphorase resazurin coupled fluorescence; inhibition, % at 20 µM; actives 0.16% (n = 340,000);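 active = inhibition above about 35% when tested at 20 µM, limit read from the data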
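Assay system: in-house recombinant HK5 (HKDC1) enzyme. Input: HKDC1 at 5 µg/mL. Medium: Tris pH 8.0 buffer with MgCl2, Tween-20, BSA, BME. Dosing: single 20 µM dose. Schedule: 90 min reaction incubation at room temperature, dark. Signal: resazurin-to-resorufin fluorescence via G6PDH and diaphorase coupling, 525/613 nm. Controls: DMSO-enzyme wells negative, buffer-substituted wells positive.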
LMPTP inh = blocks human LMPTP phosphatase; P24666; inhibition, % at 20 µM; recombinant LMPTP-A, OMFP fluorogenic substrate, fluorescence intensity; AID 651560; actives 0.22% (n = 360,000);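 active = compounds that cut the enzyme signal by at least half of the control window in the single-dose screen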
Target sequence (P24666 whole entry, looked up): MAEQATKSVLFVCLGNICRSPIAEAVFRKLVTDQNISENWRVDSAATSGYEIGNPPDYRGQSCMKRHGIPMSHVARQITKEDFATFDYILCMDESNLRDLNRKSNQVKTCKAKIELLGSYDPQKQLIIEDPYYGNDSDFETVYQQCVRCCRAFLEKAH
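material = LMPTP-A | quantity = 0.625 nM enzyme | reagent = OMFP substrate, 400 µM final | buffer or medium = Bis-Tris pH 6.0, DTT, detergent | detection = endpoint fluorescence intensity from OMFP dephosphorylation | dosing = single 20 µM dose | read-out basis = % inhibition relative to no-enzyme and uninhibited control wells | control set = no-enzyme and uninhibited controls | timing = 50 min at room temperature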
SUMO1-SIM PPI = alters human SUMO1 binding to SIM partners; P63165; inhibition, % at 20 µM; SUMO1 binding to a labelled peptide, TR-FRET, 1 h; actives 0.33% (n = 360,000); in the data active = inhibition above about 37%
Target sequence (P63165 whole entry, looked up): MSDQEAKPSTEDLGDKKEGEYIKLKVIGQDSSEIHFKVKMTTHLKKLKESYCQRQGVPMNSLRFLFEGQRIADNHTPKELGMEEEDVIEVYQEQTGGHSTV
Scp1 inh = Scp-1 (human) phosphatase inhibition; Q9GZU7; Recombinant Scp1, phosphopeptide, malachite green phosphate absorbance; inhibition, % at 20 µM; actives 0.88% (n = 340,000); AID 493091;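 active = inhibition above about 50% at 20 µM, limit read from the data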
Target sequence (Q9GZU7 76-261 limits assumed): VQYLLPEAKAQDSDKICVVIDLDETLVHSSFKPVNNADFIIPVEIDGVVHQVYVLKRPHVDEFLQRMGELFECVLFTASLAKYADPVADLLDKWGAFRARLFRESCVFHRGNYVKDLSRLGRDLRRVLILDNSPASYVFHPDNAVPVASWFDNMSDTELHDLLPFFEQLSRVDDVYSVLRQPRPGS
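System: truncated SCP-1 phosphatase (76-261aa); medium: Tris acetate buffer pH 5.5 with MgCl2 and Tween-20; incubation: 45 min room-temperature reaction, 5 min colour, 30 min stabiliser; compound: single 20 µM dose, 1% DMSO; reagent: Phosphorylated 17-residue peptide substrate; read-out: % inhibition at 20 µM; technique: colorimetric free-phosphate detection, absorbance 630 nm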
HKDC1 act conf = HKDC1 (human) activation, single-dose confirmed. shares compounds with HKDC1 inh. recombinant HKDC1, G6PDH/diaphorase resazurin fluorescence; active compounds read low. inhibition, % at 20 µM. actives 14% (n = 740);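 active = inhibition at or below a set negative limit, negative inhibition meaning the enzyme was activated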
Hits are given with their value; - = inactive; . = no result shown.

SMILES	DNMT1 inh	STEP inh	HKDC1 inh	LMPTP inh	SUMO1-SIM PPI	Scp1 inh	HKDC1 act conf
Cc1ccc(Sc2cc(C(=O)NCCN(C)C)c3ccccc3n2)cc1	-	-	-	-	-	-	.
O=C(O)c1cccc(-c2ccc(/C=c3/sc4nc5ccccc5n4c3=O)o2)c1	87	94	48	-	103	96	-
CCn1c2ccccc2c2nnc(SCc3ccc(C(=O)OC)o3)nc21	-	-	-	-	-	-	-
O=C(NCCCc1ccccc1)c1ccc([N+](=O)[O-])cc1Cl	-	-	-	-	-	-	.
O=C1C=C(N2CCCCC2)c2ccccc2C1=O	89	-	81	-	66	-	-
Cc1cccc(Nc2nnc(SCC(=O)c3c(N)n(C4CC4)c(=O)[nH]c3=O)s2)c1	-	-	-	-	-	-	.
CC(C)Nc1nnc(SCC(=O)Nc2ccc3c(c2)C(=O)c2ccccc2C3=O)s1	-	-	43	-	-	-	-
CCOC(=O)/C(=C\c1cccnc1)C(=O)c1cc(C(C)=O)c(Nc2ccccc2)s1	-	-	42	-	-	-	-
O=C(O)CSc1cc(NS(=O)(=O)c2ccc(Cl)cc2)c2ccccc2c1O	-	-	65	-	-	-	-
CC(OC(=O)c1cc(O)c2ccccc2c1O)C(=O)Nc1ccc(C(N)=O)cc1 (stereo not drawn)	-	-	39	-	-	-	-
O=c1cc(-c2ccccc2Cl)oc2ccc([N+](=O)[O-])c(O)c12	-	-	-	-	-	-	.
N=c1c(C(=O)NCc2ccccc2)cc2c(=O)n3ccccc3nc2n1Cc1ccco1	-	-	-	-	-	-	.
Cc1ccc(C2=NNC(=Nc3ccc(F)cc3)SC2)cc1	-	-	-	-	-	-	-80
O=C(Nc1ccc(F)c(Cl)c1)Nc1nnc([C@@H]2O[C@H](CO)[C@@H](O)[C@H]2O)s1	-	-	.	-	-	.	.
C[C@]12c3[nH]c4ccc(Cl)cc4c3CCN1C(=O)[C@@H](CC(=O)NCc1cccc(C(F)(F)F)c1)C[C@@H]2C(=O)N1CCOCC1	-	-	-	-	-	-	-
CS(=O)(=O)Nc1cccc(NC(=O)c2cccc3c(-c4cccc(C(N)=O)c4)coc23)c1	-	-	.	-	-	.	.
CCn1cc(C(=O)O)c(=O)c2cc(F)c(N3CCN(S(=O)(=O)c4ccc(NC(C)=O)cc4)CC3)cc21	-	-	-	-	-	-	.
O=C(CCc1nc2ccccc2c(=O)[nH]1)NNC(=O)COc1cccc(F)c1	-	-	-	-	-	-	.
CN(c1ccc(C(=O)N2CCN(Cc3ccc4c(c3)OCO4)CC2)cc1)S(=O)(=O)c1ccccc1	-	-	-	-	-	-	.
O=C(CN1C(=O)c2ccccc2C1=O)NCC(=O)Nc1ccccc1	-	-	-	-	-	-	.
O=C(COc1ncnc2c(Cl)cc(Cl)cc12)Nc1cc([N+](=O)[O-])ccc1Cl	-	-	-	-	-	-	.
CCOc1ccc(NC(=O)Nc2ccc3nsnc3c2)cc1	-	-	-	-	-	-	.
O=c1cc(-c2cccc(Br)c2)nc(-c2ccccc2F)o1	-	-	-	-	-	-	-
Cc1ccc(C(C)NC(=O)C2CCCC2)cc1C (stereo not drawn)	-	-	-	-	-	-	.
O=C(CCl)N1c2ccccc2Sc2c1ccc1ccccc21	-	-	44	-	-	-	-
SMILES	DNMT1 inh	STEP inh	HKDC1 inh	LMPTP inh	SUMO1-SIM PPI	Scp1 inh	HKDC1 act conf
Cc1ccc(NC(=O)CN2C(=O)S/C(=C\c3ccc(-c4cccc(C(=O)O)c4C)o3)C2=O)cc1C	53	68	-	82	-	92	-
O=C(O)[C@H](Cc1ccccc1)N1C(=O)c2c(Cl)c(Cl)c(Cl)c(Cl)c2C1=O	-	-	-	-	-	-	.
CCNc1ccc(Br)cc(C(=O)/C=C/c2c(Cl)cccc2Cl)c1=O	84	-	37	-	-	-	-
C=CC(=O)NCC1OCCc2ccccc21 (stereo not drawn)	-	-	-	-	-	-	.
O=C(O)[C@@H](c1ccccc1)N1Cc2ccccc2C1=O	-	-	52	-	-	-	-
COc1cc2c(C#N)c(N3CCN(C)CC3)nc(N)c2c(N)n1	-	-	.	-	-	.	.
Cc1ccc(C)c(NC(=S)N(CCc2ccncc2)C(C)C)c1	-	-	-	-	-	-	.
COCCOC(=O)c1[nH]c2c(c1C)C(=O)CC(c1ccc(N(C)C)cc1)C2 (stereo not drawn)	-	-	-	-	-	-	.
O=C(N/N=C/c1ccccc1OC(=O)c1ccc2c(c1)OCO2)c1ccccc1	-	-	-	-	-	-	-
CC(C)(O)P(=O)(O)CCc1ccccc1	-	-	-	-	-	-	.
CC(C)(C)c1nnc(N/N=C/c2cc(Br)ccc2O)n(N)c1=O	-	-	-	-	-	-	-49
O=C(COc1ccccc1)Nc1ccccc1F	-	-	-	-	-	-	.
CN(c1ccc(C(=O)N2CCN(Cc3ccccc3)CC2)cc1)S(=O)(=O)c1ccccc1	-	-	-	-	-	-	-
Cc1cc(C)c(S(=O)(=O)/N=C2\C=C(NS(=O)(=O)c3ccccc3)C(=O)c3ccccc32)c(C)c1	-	-	-	-	-	-	.
CCc1cc(Cn2nc(-c3ccccc3)cc2C(=O)NCC2CC2)on1	-	-	-	-	-	-	.
O=C(NC1CCCCC1)c1ccc2c(c1)S(=O)(=O)c1ccccc1C2=O	-	-	-	-	-	-	.
CC(C)COC(=O)N(C)C[C@@H]1OCc2cnnn2CCCC(=O)N([C@H](C)CO)C[C@H]1C	-	-	.	-	-	.	.
CCOC(=O)C1CCCN(C(=O)c2ccc3c(=O)n(Cc4ccccc4OC)c(=S)[nH]c3c2)C1 (stereo not drawn)	-	-	-	-	-	-	.
Cc1ccc(C(=O)CSc2ccc(-c3ccncc3)nn2)cc1	-	-	-	-	-	-	.
COc1ccc(-c2cc3ccccc3[nH]2)cc1	-	-	39	-	-	-	-
CC1Cc2ccccc2N1C(=S)NC(=O)c1ccc(Cl)cc1Cl (stereo not drawn)	-	-	-	-	-	-	.
CCCN(CCC)C(=S)NC(=O)c1ccc(-c2ccccc2)cc1	-	-	-	-	-	-	-
NC(CSC(c1ccccc1)(c1ccccc1)c1cccc2ccccc12)C(=O)O (stereo not drawn)	69	-	35	-	-	-	-
